WT yeast gro inh – growth inhibition of WT yeast, mitochondrial fusion screen; mitochondrial fusion phenotypic screen, WT strain; inhibition, % at 10 µM; 190,000 tested, 2.1% active; AID 1362; in the data active = inhibition above about 58%; tested in S. cerevisiae
Yeast lifespan up – yeast lifespan extension. S. cerevisiae growth with nicotinamide, OD615; deaD strain in restrictive glucose medium. inhibition of the nicotinamide effect, % at 10 µM. 130,000 tested, 0.68% active. AID 775;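 active = inhibition above a set limit, placed 3 SD over the median of all compounds, cut at about 26% in these data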;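 also: 0% = nicotinamide-treated wells and 100% = cells grown without nicotinamide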
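Buffer or medium: CSMM-D glucose medium, restrictive; test system: modified budding yeast, DeaD strain; compound: single dose 10 µM compound, 0.25% DMSO; schedule: culture preincubation 4 h, compound exposure 48 h, both 30 °C; detection: optical density (absorbance) at 615 nm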
BB579 growth dn – yeast BB579 growth reduction in restrictive medium. S. cerevisiae BB579 growth, OD615, 48 h. inhibition, % at 10 µM. 140,000 tested, 0.51% active. AID 804;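 active = inhibition above a set limit, 3 SD over the mean compound inhibition, cut at about 44% in these data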
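Assay system: S. cerevisiae DeaD strain BB579 yeast. Medium: CSMM-D restrictive synthetic medium containing dextrose (glucose). Times: 4 h cell preincubation, 48 h compound exposure, 30 °C humidified. Signal: OD615 turbidity measurement. Benchmarks: positive control amphotericin B 10 µg/mL.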
RAM inhibit – inhibitors of the yeast RAM network; S. cerevisiae dse1pr::URA3 reporter, 5-FOA growth OD615, 2 d; analog-sensitive cbk1-as2 kinase mutant strain; inhibition, % at 50 µM; 190,000 tested, 1.8% active;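 active = inhibition above a set limit, 3 SD over mean compound inhibition, cut at about 8.4% in these data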;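 also: 0% = DMSO-only wells with no growth and 100% = 10 µM 1-NA-PP1 full growth; inhibition rescues growth on 5-FOA so higher OD means more RAM inhibition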
Cl transport mod – modulators of human KCC2 chloride dependent transport; KCC2 cells, thallium flux FluoZin-2 fluorescence; B-score of Tl+ flux slope (higher = more flux/activation; lower = inhibition) at 10 µM; AID 1456; 190,000 tested, 2.2% active; Q9H2X9;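 active = thallium flux slope and its plate-corrected score both differing from the plate sample mean at a set confidence after two filtering rounds, in either direction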;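 also: slope of fluorescence scaled to starting intensity during 10 to 20 s after thallium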
Numbers without * were called inactive; nt = no result shown. Only some compounds are listed: those with a hit (about 5.5% of all), similar ones and a draw of the others.

SMILES	WT yeast gro inh	Yeast lifespan up	BB579 growth dn	RAM inhibit	Cl transport mod
Cc1cccc(C)c1N1CCN(c2ccc3nnc(C(F)(F)F)n3n2)CC1	77.6*	-12.3	-15.8	3.5	0.519
Cc1cc(Oc2ccc(C(C)(C)C)cc2)nc(N2CCOCC2)n1	75.4*	-9.0	2.9	-0.9	-0.0245
O=[N+]([O-])c1ccc(Sc2nc3ccccc3o2)c([N+](=O)[O-])c1	75.2	-11.3	98.9*	-1.2	0.225
CCn1c(-c2cc(-c3ccc(C)c(C)c3)nc3ccccc23)n[nH]c1=S	58.2*	nt	nt	-0.4	1.31
CC(C)(c1ccccc1)c1ccc(OCCCNCCO)cc1	91.8*	-7.2	-57.8	-0.2	0.516
COc1ccc(C(=O)NNC(=O)Cc2ccc(Cl)cc2)cc1	1.1	nt	nt	1.4	-0.382
COc1ccc(CNC(=O)Cn2nnc(-c3ccc(NC(=O)C4CCCCC4)cc3)n2)cc1	-8.5	-1.1	-29.9	9.0*	0.621
O=C1OCC(CO)(CO)N=C1NNc1ccccc1Cl	29.2	-19.1	98.2*	-1.2	0.324
O=C(c1ccco1)N(CCC(c1ccccc1)c1ccco1)Cc1ccc(F)cc1 (configuration not stated)	46.8	-6.2	-23.4	7.5	nt
O=C(NCCCn1ccnc1)C(Cc1ccccc1)N1C(=O)c2ccccc2C1=O (configuration not stated)	58.4*	1.3	-40.3	0.1	0.0267
CCCC(=Nc1ccccc1OC)C1=C(O)CC(c2ccccc2)CC1=O (configuration not stated)	-11.4	58.7*	-20.0	0.3	-3.66
CCC(=O)Nc1ccccc1C(=O)OC(c1ccccc1)c1ccccc1	42.0	-6.4	-3.5	4.0	0.569
Cc1nn(CCCC(=O)Nc2cc(Oc3ccccc3)cc([N+](=O)[O-])c2)c(C)c1[N+](=O)[O-]	18.7	0.5	-8.8	6.4	-0.176
O/C(=C\c1nc2ccccc2nc1/C=C(\O)c1ccccc1)c1ccccc1	73.6*	nt	nt	3.9	1.51
Cc1ccc(C)c(-c2cc(C(=O)Nc3nccs3)c3ccccc3n2)c1	61.3*	-1.7	-21.2	0.0	-0.00164
Cc1ccc(S(=O)(=O)CC(=O)Nc2nc(-c3ccccc3)cs2)cc1	60.6*	0.5	-9.2	2.2	nt
CC(C)c1ccc(NC(=O)c2sccc2-n2cccc2)cc1	67.2*	nt	nt	8.6*	0.426
c1ccc(-c2nc3ccccn3c2NC2CCCC2)nc1	68.4*	nt	nt	1.8	-1.06
Cc1ccc(Cl)c(OC(=O)c2nn(C(C)C)c(=O)c3ccccc23)c1	7.3	15.8	-22.8	10.2*	0.469
CCn1c(=S)sc2c(=O)n(-c3ccccc3)c(SC)nc21	23.4	5.8	-36.5	3.4	nt
O=C(NC1CC1)c1ccc2c(c1)C1C3CCC(C3)C1C(c1ccccc1)N2 (configuration not stated)	71.2*	18.0	-13.2	2.2	-0.133
O=C(Nc1nc2cc3c(cc2s1)OCO3)C1CC1	nt	nt	nt	nt	0.592
CN(C)CC(O)COc1ccc(-c2ccc(C#N)cc2)cc1 (configuration not stated)	13.9	-25.0	-42.4	-0.7	nt
CCCCC(=O)NNC(=S)NC(=O)CCC	23.2	nt	77.9*	-1.4	0.333
O=C1CCC(=O)N1c1ccc(-c2nc3ccccc3s2)cc1	7.4	nt	nt	2.8	0.411
SMILES	WT yeast gro inh	Yeast lifespan up	BB579 growth dn	RAM inhibit	Cl transport mod
Cc1ccc(CN2CCN(Cc3cccn3-c3nccs3)CC2CCO)cc1 (configuration not stated)	-9.0	nt	nt	-0.2	0.0807
COC(=O)c1c(NC(=O)CN2CCC3(O)CCCCC3C2c2ccc(OC)cc2OC)sc(C)c1C (configuration not stated)	59.3*	-0.3	-5.6	-0.1	-0.483
COc1cccc(CN2CCC(N(CCc3ccccc3)Cc3ccccc3)CC2)c1OC	39.3	4.5	-55.1	0.8	-0.246
CCOC(=O)C1(CCc2ccccc2)CCN(C(=O)Cc2nonc2C)CC1	20.1	nt	nt	1.9	-0.975
CCOC(=O)c1ccc(NC(=O)CCc2nc(-c3ccccc3)no2)cc1	30.5	-7.2	-36.4	9.5*	-1.63
CN(CC(=O)Nc1ccccc1Cl)CC(=O)Nc1ccccc1[N+](=O)[O-]	-5.3	nt	nt	2.3	-1.21
O=C(NCCCn1ccnc1)c1nn2c(C(F)(F)F)cc(-c3ccc(Br)cc3)nc2c1Cl	48.0	-5.9	-13.7	3.0	0.777
COc1ccc(NC(=O)C(Sc2nnc(-c3ccncc3)n2-c2ccccc2C)c2ccccc2)cc1Cl (configuration not stated)	-11.9	-0.3	-29.9	4.2	-0.288
CCOc1ccc(S(=O)(=O)N(C)c2ccc(OCC(=O)NCC3CCCO3)cc2)cc1 (configuration not stated)	-4.4	nt	nt	5.0	-0.537
N#Cc1nc(-c2ccc(OCc3ccccc3)cc2)oc1N1CCC(C(N)=O)CC1	3.8	-23.2	-2.5	8.6*	nt
COc1ccc(C2N(c3ccc(Cl)cc3)N=C(C(C)=O)N(C)N2C(C)=O)cc1 (configuration not stated)	66.9*	nt	nt	2.3	-1.43
O=C1ON=C(c2ccccc2)/C1=C/c1ccc(OS(=O)(=O)c2ccccc2)cc1	-6.1	11.2	58.5*	2.2	-0.125
Clc1cccc(CSc2nnc(-c3sccc3-n3cccc3)o2)c1	42.8	-9.1	-13.2	8.9*	-0.0773
CCOc1ccccc1NC(=O)C1=C(C)NC(=S)NC1c1cccs1 (configuration not stated)	-7.2	-1.9	-16.7	9.8*	0.142
CC(C)(C)C(=O)NC(=S)Nc1ccc(F)cc1	-8.0	1.3	-4.7	-0.1	0.741
Cc1csc(NC(=O)Cc2coc3cc(C)c(C(C)C)cc23)n1	50.6	-17.6	82.7*	2.1	0.124
Cn1c(=O)c2c(-c3ccc(OC(F)F)cc3)cc(-c3ccccc3)nc2n(C)c1=O	nt	nt	nt	nt	1.28
CC(=O)c1c(C)oc2c1C(=O)c1ccccc1C2=O	4.3	-7.0	62.5*	0.0	0.54
CN(C)S(=O)(=O)N1CCCC(C(=O)c2ccc(-c3ccccc3)c(F)c2)C1 (configuration not stated)	42.0	nt	nt	6.7	-1.5
CCOP(=O)(OCC)c1nc(/C=C/c2ccccc2)oc1NCc1ccccc1	83.3*	-4.5	-10.1	1.3	-1.22
CCOC(=O)c1sc(=S)n(-c2ccccc2Cl)c1SC	22.5	-3.6	3.4	8.8*	-0.796
CNCCCOc1cc(C)cc(C)c1C	0.6	nt	nt	0.6	0.534
CC1Cc2ccccc2N1C(=S)NC(=O)C1(C)CC1(Cl)Cl (configuration not stated)	22.8	nt	nt	2.4	93.1*
Cc1cccc(NS(=O)(=O)c2cc(C(=O)OC(C)C(=O)NCc3ccc4c(c3)OCO4)ccc2C)c1 (configuration not stated)	-3.2	3.1	-29.1	4.9	-1.26
CCN(CC)S(=O)(=O)c1cccc(-c2nnc(SCC(=O)NC3CCCCCCC3)n2N)c1	10.5	-7.1	-33.7	1.7	-0.651
SMILES	WT yeast gro inh	Yeast lifespan up	BB579 growth dn	RAM inhibit	Cl transport mod
COc1cc(/C=C/C(=O)O)cc2c1OCCO2	1.6	nt	nt	2.6	-0.235
Cc1ccc(NC(=O)CC2C(=O)N(Cc3ccccc3)C(=S)N2NC(=O)c2ccccc2)c(C)c1 (configuration not stated)	36.0	-0.4	-29.6	2.8	0.607
Cc1ccc(-n2c(N)c(C#N)c(-c3ccccc3)c(C#N)c2=O)cc1	69.7*	-19.3	-43.1	0.5	0.378
C=CCn1c(C)cc(C(=O)CSc2n[nH]c(N)n2)c1C	13.1	-2.0	11.2	0.3	-0.438
COc1ccc(OCC(O)CNCc2ccco2)cc1 (configuration not stated)	72.0*	-10.1	-24.3	0.0	0.299
CN(C)S(=O)(=O)c1cc(C(=O)NCCCn2ccc3ccccc32)ccc1Cl	2.8	8.4	-52.8	9.3*	-1.32

Screening data from PubChem.
